Reference: ChEMBL document CHEMBL3826936, “Alkyne-substituted diminazene as G-quadruplex binders with anticancer activities” (Eur J Med Chem, 2016)
One block for each compound: values may come before it. Activity calls are given as the source filed them. The calls are words filed in the database; no cut-off is given here.

Assays:
[1] = Binding affinity to 5'-FAM/3'-TAMRA labeled c-MYC 22-mer G-quadruplex DNA (unknown origin) at 4 uM in presence of 26-mer duplex DNA by TR-FRET assay
[2] = Binding affinity to 5'-FAM/3'-TAMRA labeled c-MYC 22-mer G-quadruplex DNA (unknown origin) assessed as change in melting temperature at 4 uM after 12 hrs by TR-FRET assay
In short: (§1)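 Dual-labeled FAM/TAMRA oligos diluted to 800 nM in 60 mM potassium cacodylate (pH 7.2), annealed 10 min at 85 °C and cooled to room temperature. Mixed 1:1 with ligand at […] in the same buffer. Equilibrated at least 12 h at 4 °C. ΔT1/2 taken as melting temperature with minus without ligand, in triplicate, averaged.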

[3] = Binding affinity to 5'-FAM/3'-TAMRA labeled F21T 21-mer G-quadruplex DNA (unknown origin) assessed as change in melting temperature at 4 uM after 12 hrs by TR-FRET assay; in short: as §1
[4] = Binding affinity to 5'-FAM/3'-TAMRA labeled c-kit2 26-mer G-quadruplex DNA (unknown origin) assessed as change in melting temperature at 4 uM after 12 hrs by TR-FRET assay; in short: as §1
[5] = Binding affinity to 5'-FAM/3'-TAMRA labeled k-RAS21R 21-mer G-quadruplex DNA (unknown origin) assessed as change in melting temperature at 4 uM after 12 hrs by TR-FRET assay; in short: as §1
[6] = Binding affinity to 5'-FAM/3'-TAMRA labeled 26-mer duplex DNA (unknown origin) assessed as change in melting temperature at 4 uM after 12 hrs by TR-FRET assay
[7] = Antiproliferative activity against human OVCAR3 cells after 72 hrs by WST-1 assay; type: functional; details: OVCAR-3, 72 h
In short: (§2)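 Cells seeded in 96-well plates the afternoon before treatment, at numbers keeping them in log-phase growth; about 18 h later, compounds semi-serially diluted in DMSO then growth medium and added. Incubation 72 h, then WST-1 added and plates read after 4 more hours at 37 °C. GI50 derived from curve fits; viability expressed relative to DMSO control.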

[8] = Antiproliferative activity against human PC3 cells after 72 hrs by WST-1 assay; type: functional; details: PC-3, 72 h; in short: as §2
MDA-MB-231 [9] = assay: Antiproliferative activity against human MDA-MB-231 cells after 72 hrs by WST-1 assay; type: functional; details: MDA-MB-231, 72 h; in short: as §2
[10] = Antiproliferative activity against human OVCAR3 cells assessed as cell viability at 20 uM after 72 hrs by WST-1 assay relative to control; type: functional; details: OVCAR-3, 72 h, read-out: Activity; in short: as §2
[11] = Antiproliferative activity against human PC3 cells assessed as cell viability at 20 uM after 72 hrs by WST-1 assay relative to control; type: functional; details: PC-3, 72 h, read-out: Activity; in short: as §2
MDA-MB-231 [12] = assay: Antiproliferative activity against human MDA-MB-231 cells assessed as cell viability at 20 uM after 72 hrs by WST-1 assay relative to control; type: functional; details: MDA-MB-231, 72 h, read-out: Activity; in short: as §2
[13] = Antiproliferative activity against human bone marrow cells after 72 hrs by WST-1 assay; type: cell-based, Bone marrow cell
In short: (§3)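 Cells seeded the afternoon before treatment at densities giving log-phase growth; about 18 h later compounds, semi-serially diluted in DMSO then growth medium, were added. After 72 h WST-1 was added, with a further 4 h at 37 °C before plate reading. GI50 values were calculated from the curves. NBM was grown in RPMI; MCR5A was handled per ATCC.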

[14] = Antiproliferative activity against human MCR5A cells after 72 hrs by WST-1 assay; type: cell-based; in short: as §3
[15] = Stabilization of c-MYC Pu27 G-quadruplex DNA (unknown origin) assessed as inhibition of Taq polymerase-mediated polymerization/extension of Pu27 and Pu27rev oligomers at 25 uM preincubated for 6 hrs followed by Taq polymerase addition by PCR stop assay
In short: (§4)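 Each 25 µL PCR mix held 1x buffer, 5 µM template (Pu27, Pu27-13,14 or Pu-mutant) and 5 µM Pu27rev, plus ligand at various concentrations, and was held at 4 °C for 6 h. Then 200 µM dNTPs and 5 U Taq were added. Cycling: 94 °C 3 min, then 20 cycles of 94 °C 30 s, 58 °C 30 s and 72 °C 30 s. Reactions without compound served as control.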

[16] = Stabilization of c-MYC template Pu27-13,14 mutant DNA (unknown origin) assessed as inhibition of Taq polymerase-mediated polymerization/extension of Pu27-13,14 mutant and Pu27rev oligomers at 10 uM preincubated for 6 hrs followed by Taq polymerase addition by PCR stop assay; in short: as §4
[17] = Stabilization of c-MYC template Pu27 mutant DNA (unknown origin) assessed as inhibition of Taq polymerase-mediated polymerization/extension of Pu27 mutant and Pu27rev oligomers at 10 uM preincubated for 6 hrs followed by Taq polymerase addition by PCR stop assay; in short: as §4
[18] = biological target: Telomerase reverse transcriptase (Homo sapiens) (UniProt O14746); assay: Inhibition of telomerase activity in human MDA-MB-231 cells using amplifour TS primer preincubated for 48 to 72 hrs followed by primer addition measured after 30 mins by fluorescence plate reader analysis relative to control; type: cell-based
Chain of Telomerase reverse transcriptase (Homo sapiens) (O14746 whole entry): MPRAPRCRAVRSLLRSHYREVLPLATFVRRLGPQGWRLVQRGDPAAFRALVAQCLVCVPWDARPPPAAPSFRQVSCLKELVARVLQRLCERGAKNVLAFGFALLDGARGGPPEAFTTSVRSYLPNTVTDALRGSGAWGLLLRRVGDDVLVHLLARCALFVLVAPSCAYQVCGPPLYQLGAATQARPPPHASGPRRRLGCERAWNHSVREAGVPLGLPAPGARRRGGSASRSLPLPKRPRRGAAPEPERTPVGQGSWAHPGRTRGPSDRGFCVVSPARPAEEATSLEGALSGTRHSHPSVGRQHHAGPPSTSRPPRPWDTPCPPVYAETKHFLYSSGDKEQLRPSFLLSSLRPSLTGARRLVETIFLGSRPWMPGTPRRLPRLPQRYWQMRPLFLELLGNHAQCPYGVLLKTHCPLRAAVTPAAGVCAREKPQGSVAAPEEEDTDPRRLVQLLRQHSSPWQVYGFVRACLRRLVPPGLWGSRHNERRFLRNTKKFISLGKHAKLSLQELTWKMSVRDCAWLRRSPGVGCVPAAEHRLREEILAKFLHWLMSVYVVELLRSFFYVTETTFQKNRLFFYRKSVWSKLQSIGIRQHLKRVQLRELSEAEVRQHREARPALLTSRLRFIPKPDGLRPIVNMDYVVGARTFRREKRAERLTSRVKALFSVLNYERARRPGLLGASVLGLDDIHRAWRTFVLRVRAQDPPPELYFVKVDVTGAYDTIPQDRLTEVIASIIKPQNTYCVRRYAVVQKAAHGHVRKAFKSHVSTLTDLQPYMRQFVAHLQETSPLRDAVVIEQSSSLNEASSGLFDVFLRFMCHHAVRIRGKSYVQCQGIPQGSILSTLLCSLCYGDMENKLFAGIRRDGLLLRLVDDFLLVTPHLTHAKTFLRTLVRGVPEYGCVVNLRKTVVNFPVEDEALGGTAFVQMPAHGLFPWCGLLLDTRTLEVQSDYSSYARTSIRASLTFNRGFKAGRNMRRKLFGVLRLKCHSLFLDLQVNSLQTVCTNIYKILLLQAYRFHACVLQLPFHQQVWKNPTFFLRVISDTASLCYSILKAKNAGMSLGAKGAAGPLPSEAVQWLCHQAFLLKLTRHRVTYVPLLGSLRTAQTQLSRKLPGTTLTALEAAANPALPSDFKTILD
In short: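 MDA-MB-231 cells, 2 × 10⁵ per T-25 flask, were treated the next morning with vehicle or compound at 0.5×, 1×, 2× or 4× GI50. After 48 or 72 h they were lysed in CHAPS buffer with RNase inhibitor on ice for 30 min. Lysate (1000 cell-equivalents) went into a fluorescent TRAP reaction at 30 °C for 30 min. TPG units were taken against an internal standard, and inhibition was expressed relative to untreated cells.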

MDA-MB-231 [19] = assay: Binding affinity to c-MYC G-quadruplex DNA in human MDA-MB-231 cells assessed as inhibition of c-MYC protein expression at 22.3 uM incubated for 6 hrs by Western blot analysis relative to control; type: cell-based
In short: (§5)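 MDA-MB-231 cells were grown in DMEM with 10% heat-inactivated FBS at 37 °C and 5% CO2, then treated with DMSO vehicle or compound for 2, 6 or 24 h. Cells were washed in PBS and lysed in RIPA buffer with protease inhibitors. Blots were probed with anti-c-MYC (1:1000) and HRP anti-rabbit IgG (1:10,000), with β-actin as loading control. Band density is given as percent of vehicle at each time point.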

MDA-MB-231 [20] = assay: Binding affinity to c-MYC G-quadruplex DNA in human MDA-MB-231 cells assessed as inhibition of c-MYC protein expression at 22.3 uM incubated for 24 hrs by Western blot analysis relative to control; type: cell-based; in short: as §5
MDA-MB-231 [21] = assay: Binding affinity to c-MYC G-quadruplex DNA in human MDA-MB-231 cells assessed as inhibition of c-MYC protein expression at 111.5 uM incubated for 24 hrs by Western blot analysis relative to control; type: cell-based; in short: as §5
[22] = biological target: Telomerase reverse transcriptase (Homo sapiens) (UniProt O14746); details: MDA-MB-231, 25 uM
[23] = biological target: Telomerase reverse transcriptase (Homo sapiens) (UniProt O14746); details: MDA-MB-231, 25 uM; remark: listed apart in the source
[24] = Binding affinity to wild type c-MYC 24-mer G-quadruplex DNA (unknown origin) at 4:1 ligand:DNA molar ratio by isothermal titration calorimetry

Structure (SMILES): N=C(N)c1ccc(/N=N/Nc2ccccc2)cc1
ΔTm [2]: 7.1 °C
ΔTm [3]: < 5 °C
ΔTm [4]: 6.4 °C
ΔTm [5]: 6.4 °C
ΔTm [6]: < 5 °C
viability at 20 µM [10]: ≥ 75%
viability at 20 µM [11]: ≥ 75%
viability at 20 µM (MDA-MB-231 [12]): ≥ 75%

Structure (SMILES): C[n+]1ccc(-c2c3nc(c(-c4cc[n+](C)cc4)c4ccc([nH]4)c(-c4cc[n+](C)cc4)c4nc(c(-c5cc[n+](C)cc5)c5ccc2[nH]5)C=C4)C=C3)cc1
GI50 [7]: 14.6 µM
GI50 [8]: 14 µM
GI50 (MDA-MB-231 [9]): 14.3 µM
GI50 at 72 h [13]: 16.8 µM
GI50 at 72 h [14]: 15.2 µM

Structure (SMILES): Nc1cccc(C#Cc2ccc(F)cc2)c1
viability at 20 µM [10]: ≥ 75%
viability at 20 µM [11]: ≥ 75%
viability at 20 µM (MDA-MB-231 [12]): ≥ 75%

Structure (SMILES): C#Cc1ccc(N/N=N/c2ccc(C(=N)N)cc2)cc1
ΔTm [2]: 6.6 °C
ΔTm [3]: < 5 °C
ΔTm [4]: 5.3 °C
ΔTm [5]: 4.2 °C
ΔTm [6]: < 5 °C
GI50 [7]: 11.8 µM
GI50 [8]: 22.5 µM
GI50 (MDA-MB-231 [9]): 30.2 µM

Structure (SMILES): C[n+]1ccc(-c2c3nc(c(-c4cc[n+](C)cc4)c4ccc([nH]4)c(-c4cc[n+](C)cc4)c4ccc([nH]4)c(-c4cc[n+](C)cc4)c4nc2C=C4)C=C3)cc1
inhibition [15]: Active
inhibition [16]: Active
inhibition [17]: Active
inhibition [18]: Dose-dependent effect
inhibition (MDA-MB-231 [19]): 40%
inhibition (MDA-MB-231 [20]): 92%
inhibition (MDA-MB-231 [21]): 100%
ΔTm [2]: 24.1 °C
ΔTm [3]: < 5 °C
ΔTm [5]: 46.7 °C
ΔTm [6]: < 5 °C
inhibition [22]: 60%
inhibition [23]: 80%

Structure (SMILES): N=C(N)c1ccc(N)cc1
viability at 20 µM [10]: ≥ 75%
viability at 20 µM [11]: ≥ 75%
viability at 20 µM (MDA-MB-231 [12]): ≥ 75%

Structure (SMILES): N=C(N)c1ccc(/N=N/Nc2ccccc2C#Cc2ccccc2)cc1
Activity [1]: inactive
ΔTm [2]: 6.4 °C
ΔTm [3]: < 5 °C
ΔTm [4]: 5.12 °C
ΔTm [5]: 1.8 °C
ΔTm [6]: < 5 °C
GI50 [7]: 8.1 µM
GI50 [8]: 5.3 µM
GI50 (MDA-MB-231 [9]): 5.1 µM

Structure (SMILES): C#Cc1cccc(N/N=N/c2ccc(C(=N)N)cc2)c1
Activity [24]: Active
ΔTm [2]: 8.2 °C
ΔTm [3]: < 5 °C
ΔTm [4]: 5.48 °C
ΔTm [5]: 7.1 °C
ΔTm [6]: < 5 °C
GI50 [7]: 16.8 µM
GI50 [8]: 18 µM
GI50 (MDA-MB-231 [9]): 20.5 µM

Now from value to compound, other results behind:

Activity [1]: inactive
ΔTm [2]: 7.3 °C
ΔTm [3]: < 5 °C
ΔTm [4]: 5.48 °C
ΔTm [5]: 2.6 °C
ΔTm [6]: < 5 °C
GI50 (MDA-MB-231 [9]): 5.5 µM
Structure (SMILES): COc1ccc(C#Cc2cccc(N/N=N/c3ccc(C(=N)N)cc3)c2)cc1
GI50 [7]: 5.2 µM
GI50 [8]: 5 µM

ΔTm [2]: 6.2 °C
ΔTm [3]: < 5 °C
ΔTm [4]: 6.22 °C
ΔTm [5]: 2.2 °C
ΔTm [6]: < 5 °C
Structure (SMILES): N#Cc1cccc(N/N=N/c2ccc(C(=N)N)cc2)c1
viability at 20 µM [10]: ≥ 75%
viability at 20 µM [11]: ≥ 75%
viability at 20 µM (MDA-MB-231 [12]): ≥ 75%

Activity [1]: inactive
ΔTm [2]: 6.1 °C
ΔTm [3]: < 5 °C
ΔTm [4]: 6.58 °C
ΔTm [5]: 4.3 °C
ΔTm [6]: < 5 °C
Structure (SMILES): N=C(N)c1ccc(/N=N/Nc2ccncc2)cc1
viability at 20 µM [10]: ≥ 75%
viability at 20 µM [11]: ≥ 75%
viability at 20 µM (MDA-MB-231 [12]): ≥ 75%

Activity [1]: inactive
ΔTm [2]: 9.7 °C
ΔTm [3]: 7.3 °C
ΔTm [4]: 8.04 °C
ΔTm [5]: 13.2 °C
ΔTm [6]: < 5 °C
GI50 (MDA-MB-231 [9]): 14.4 µM
Structure (SMILES): N=C(N)c1ccc(/N=N/Nc2cccc(C#Cc3ccccn3)c2)cc1
GI50 [7]: 10.7 µM
GI50 [8]: 10.4 µM

ΔTm [2]: 9.7 °C
ΔTm [3]: 5.1 °C
ΔTm [4]: 5.3 °C
ΔTm [5]: 8.2 °C
ΔTm [6]: < 5 °C
Structure (SMILES): N#Cc1ccc(N/N=N/c2ccc(C(=N)N)cc2)cc1
viability at 20 µM [10]: ≥ 75%
viability at 20 µM [11]: ≥ 75%
viability at 20 µM (MDA-MB-231 [12]): ≥ 75%

Activity [24]: Active
ΔTm [2]: 7 °C
ΔTm [3]: < 5 °C
ΔTm [4]: 7.68 °C
ΔTm [5]: 4.2 °C
ΔTm [6]: < 5 °C
GI50 (MDA-MB-231 [9]): 23.2 µM
Structure (SMILES): C#Cc1ccccc1N/N=N/c1ccc(C(=N)N)cc1
GI50 [7]: > 25 µM
GI50 [8]: > 50 µM

ΔTm [2]: 8.8 °C
ΔTm [3]: < 5 °C
ΔTm [4]: 5.48 °C
ΔTm [5]: 15 °C
ΔTm [6]: < 5 °C
Structure (SMILES): N=C(N)c1ccc(/N=N/Nc2cccc(-c3ccccc3)c2)cc1
viability at 20 µM [10]: ≥ 75%
viability at 20 µM [11]: ≥ 75%
viability at 20 µM (MDA-MB-231 [12]): ≥ 75%

Activity [1]: inactive
ΔTm [2]: 7.1 °C
ΔTm [3]: < 5 °C
ΔTm [4]: 6.4 °C
ΔTm [5]: 3.7 °C
ΔTm [6]: < 5 °C
GI50 (MDA-MB-231 [9]): 9.5 µM
Structure (SMILES): N=C(N)c1ccc(/N=N/Nc2cccc(C#Cc3ccccc3)c2)cc1
GI50 [7]: 6.5 µM
GI50 [8]: 5.8 µM
